# RGS4 block: RGS4 inhibitors, primary screen, cell-based, HEK293 M3R inducible RGS4, calcium flux. hit rate 0.45% among 310,000. Fluo-4 calcium flux; hits give high values; triggered by carbachol at its EC20. AID 463165, 2010. B-score at 10 µM;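 active = B-score, a plate-corrected calcium signal, over three deviations above library mean, with baseline fluorescence within five deviations of library mean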;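 note: RGS4 expression induced by doxycycline in cells with stable M3 receptor; B-score is computed from the integrated fluorescence ratio over baseline after carbachol; higher B-score means a larger calcium signal and so more RGS4 inhibition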
# MrgX1 antagonist: antagonists of human MrgX1 receptor, primary screen, HEK293 cells, Fluo-4 calcium flux | Mas-related G-protein coupled receptor member X1 (Homo sapiens), Q96LB2 | BAM8-22 antagonism; hits give low values | B-score at 10 µM | hit rate 1.3% among 310,000 | AID 588676, 2011;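 active = calcium-response B-score plate-corrected more than 3 library SD below zero, starting fluorescence within 5 deviations, no agonist response on first addition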;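 note: peak minus trough fluorescence over baseline after final BAM8-22 challenge near maximal dose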
# MrgX1 allo act: positive allosteric modulators of MrgX1, primary screen, HEK293 cells, Fluo-4 calcium flux; Mas-related G-protein coupled receptor member X1 (Homo sapiens), Q96LB2; AID 588675, 2011; B-score at 10 µM; FDSS; hits give high values; hit rate 0.63% among 310,000;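 active = plate-corrected calcium response at least 3 library SD above typical, normal starting fluorescence, not activating the receptor alone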;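 note: compound read alongside a low EC10 to EC30 dose of BAM8-22 agonist; peak minus trough fluorescence over baseline measured at the second addition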
# RGS4 pot: RGS4 potentiators or activators, primary screen, cell-based, HEK293 M3R inducible RGS4, calcium flux. B-score at 10 µM. hit rate 0.92% among 310,000. carbachol calcium flux Fluo4; hits give low values. AID 463111, 2010;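 active = B-score of the integrated calcium signal more than 4 SD below the library mean, with starting fluorescence not abnormally high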;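 note: negative B-score means reduced calcium response which marks RGS4 activation or potentiation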
#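 Also added: carbachol at ECmax as muscarinic agonist stimulus; Assay system: HEK293 cells with stable M3R and inducible RGS4; Timing: overnight RGS4 induction, 30 min dye load 37 °C, 20 min compound RT; Measured by: Fluo4-AM (2 µM) calcium-flux fluorescence, kinetic read.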
# MrgX1 ag: agonists of human MrgX1 receptor, primary screen, HEK293 cells, Fluo-4 calcium flux; AID 588627, 2011; hit rate 0.44% among 310,000; Fluo-4 calcium fluorescence, agonist mode; hits give high values; Mas-related G-protein coupled receptor member X1 (Homo sapiens), Q96LB2; B-score at 10 µM;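 active = calcium response B-score plate-corrected fluorescence ratio at least 3 library SD, with starting fluorescence B-score inside 5 SD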
#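 Assay system: stable human MrgX1 HEK293 cell line. Quantity: 15,000 cells per well. Schedule: cells plated overnight, dye loaded 0.5 h 37 °C, 0.5 h room temperature. Detection: Fluo-4 NW calcium-flux fluorescence, kinetic read. Read-out basis: peak-minus-minimum fluorescence over baseline, converted to B scores. Control set: positive and negative control wells on each plate.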
# KCC2 mod: KCC2 cotransporter modulators, thallium flux, primary screen, cell-based, HEK293 KCC2, FluoZin-2 fluorescence, MLSMR. KCC2 cells, thallium flux FluoZin-2 fluorescence. B-score of Tl+ flux slope (higher = more flux/activation; lower = inhibition) at 10 µM. hit rate 2.2% among 190,000;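 active = thallium flux slope and its plate-corrected score both differing from the plate sample mean at a set confidence after two filtering rounds, in either direction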;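 note: slope of fluorescence scaled to starting intensity during 10 to 20 s after thallium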
# A number is an active result; 0 = inactive; - = not tested or not shown. This is a sample that favours compounds with a hit; in the whole collection about 4.7% have one here.
SMILES,RGS4 block,MrgX1 antagonist,MrgX1 allo act,RGS4 pot,MrgX1 ag,KCC2 mod
CN(Cc1ccsc1)C(=O)Cn1cc(Br)ccc1=O,0,0,0,0,0,-
Cc1cc(C)cc(NC(=O)COc2coc(CN3CCc4ccccc4C3)cc2=O)c1,0,0,0,0,0,-
COc1ccc(-n2c(COc3cccc4cccnc34)nnc2SCC(=O)O)cc1,0,0,0,0,0,0
CCCn1c(=O)c(C(=O)NCc2ccccc2)c(O)c2ccccc21,0,0,0,0,0,-
O=C(O)/C=C\c1ccccc1Oc1cccc(Cl)c1,0,0,0,0,0,0
C[N+]1(CC#CC(O)(c2ccccc2)c2ccccc2)CCCC1,0,0,0,-8.4,0,0
COc1cc(C(=O)Nc2cnc(NC(=O)C(C)C)cc2C)cc(OC)c1OC,0,-5.68,0,0,0,0
O=C(CCC(=O)OCC(=O)c1ccc([N+](=O)[O-])cc1)Nc1ccccc1Cl,0,-5.52,0,0,0,-
Cc1nc(SCC(=O)NCc2ccco2)c2c(C)c(C)sc2n1,0,0,0,0,0,0
COc1ccc(-c2c3c([nH]c(=S)c2C#N)CCC3)cc1,-,-,-,-,-,5.02
O=C(c1ccc2nc3ccccc3c(=O)n2c1)N1CCN(Cc2ccc3c(c2)OCO3)CC1,0,-9.63,0,0,0,0
COc1cccc(OCCNc2cc(N3CCOCC3)ccc2[N+](=O)[O-])c1,0,0,0,0,0,0
O=C1Nc2ccccc2/C1=C\C(=O)c1ccccc1,0,0,0,0,0,-
O=C(CCN1C(=O)[C@@H]2Cc3ccccc3CN2C1=O)Nc1cccc(F)c1,0,0,0,0,0,-
COc1ccc(NC(=O)Cc2nnc(SCC(=O)NC3CCCCC3C)n2C)cc1 (centres undefined),0,0,0,0,0,-
O=[N+]([O-])c1cccc(S(=O)(=O)N2CCN(c3ccccn3)CC2)c1,0,0,0,0,0,-
O=Nc1c(-c2cccc([N+](=O)[O-])c2)nc2ncccn12,6.2,0,0,0,0,0
c1ccc(-c2oc3ncnc(NCCCn4ccnc4)c3c2-c2ccccc2)cc1,0,-5.4,0,0,0,-
CCOc1ccccc1NS(=O)(=O)c1ccc2oc(=O)ccc2c1,0,0,0,0,0,-
O=S(=O)(c1cccc(-c2csc(N/N=C/c3ccco3)n2)c1)N1CCOCC1,0,0,0,-8.6,0,0
CCOc1cc(C(=S)N2CCOCC2)ccc1OC(=O)c1ccc(C)cc1,0,0,0,0,0,-
N#CCCN(Cc1cccnc1)S(=O)(=O)c1ccc(S(=O)(=O)NC2CCCCC2)cc1,0,-5.6,0,0,0,0
CN1CCc2c(sc(NC(=O)c3ccc4ccccc4c3)c2C(N)=O)C1,0,0,0,0,37.5,-
O=c1c2c(nc3c(-c4cccc(Br)c4)c[nH]n13)CCCC2,0,0,0,0,0,20.5
COc1ccccc1NC(=O)Cn1ccn(-c2cccc3ccccc23)c(=O)c1=O,0,0,0,0,0,-
SMILES,RGS4 block,MrgX1 antagonist,MrgX1 allo act,RGS4 pot,MrgX1 ag,KCC2 mod
COc1cccc(C2=CC(c3ccc(N(C)C)cc3)n3ncnc3N2)c1 (centres undefined),0,0,0,0,48,-
CC(=O)Nc1ccc(C(=O)OCCc2ccccc2)cc1,0,0,0,0,0,-
C/C(=C\C(=S)Nc1ccccc1)Nc1ccc2ccccc2c1,0,-4.52,0,0,0,0
Cc1ccc(S(=O)(=O)Nc2cccc(C(=O)NCC(c3ccccc3)N(C)C)c2)cc1F (centres undefined),0,0,0,-7.5,0,-
Cc1ccccc1C(=O)NNC(=O)c1ccc(F)cc1,0,-7.1,0,0,0,0
CC1=C(C)/C(=N\OS(=O)(=O)c2ccccc2)C=CC1=O,0,0,0,0,32.8,-
Cc1sc2nc(C(C)C)nc(SCC(=O)N3c4ccccc4CC3C)c2c1C (centres undefined),0,0,0,0,0,65
CCOC(=O)COc1ccc(S(=O)(=O)Nc2ccc3c(c2)OCO3)cc1,0,0,0,-8.48,0,0
Cc1ccc(N2CC(C(=O)Oc3cccc(N4C(=O)CCC4=O)c3)CC2=O)cc1 (centres undefined),0,0,0,0,0,7.1
CC(/C=C1\SC(=S)N(CC(=O)O)C1=O)=C\c1ccccc1,0,0,0,0,0,0
CS(=O)(=O)c1nc(-c2cccs2)cc(C(F)(F)F)n1,0,0,0,0,36,-
COc1ccc(CN(C)Cc2cc(=O)oc3cc(C)c(C(C)C)cc23)cc1OC,0,0,0,-7.12,0,-
COc1ccc(CCNC(=O)c2ccccc2C(=O)NCCc2ccc(OC)c(OC)c2)cc1OC,0,0,0,0,0,-
CN1CCN(c2ccccc2NS(=O)(=O)c2ccc3c(c2)CCN3C(=O)C2CCC2)CC1,0,0,0,-9.81,0,0
ClCC1=Nc2cccc3cccc(c23)N1,8.7,0,0,0,0,0
COc1ccc(/C=C/C(=O)NCCc2ccc(OC)c(OC)c2)cc1,0,0,0,0,0,0
COc1ccc(OC)c(C2=C/C(=C/c3ccccn3)C(=O)O2)c1,0,0,0,-7.9,0,0
O=C(NC1CCc2ccccc21)c1cc(COc2c(F)cccc2F)on1 (centres undefined),0,0,0,0,0,0
Cn1nc(CC(=O)Nc2ncc(Br)s2)c2ccccc2c1=O,0,0,8.9,0,0,0
CC1(C)Cc2c(sc3ncnc(NN)c23)CO1,0,0,0,0,0,-
Cc1cc(-n2c(C)c3c(C)nnc(C)c3c2C)ccc1N,0,0,0,0,0,0
Cc1ccc(CN2C(=O)C3CCCN3c3ccc(C#N)cc32)cc1 (centres undefined),0,0,0,0,0,-
Nc1ccc(N=Nc2ccccc2)c2cccnc12,4.96,0,0,0,0,-
